Experimental data: ChEMBL document CHEMBL3865825, “Discovery of novel Tetrahydrobenzo[b]thiophene and pyrrole based scaffolds as potent and selective CB2 receptor ligands: The structural elements controlling binding affinity, selectivity and functionality” (Eur J Med Chem, 2016)
pIC50, pKi: −log10 of the molar value. Activity calls are given as the source filed them. The rule behind the calls is not given here.

Columns and labels:
Cannabinoid receptor 2 [1] = molecular target: T1, Cannabinoid receptor 2 (Homo sapiens, UniProt P34972); assay: Displacement of [3H]-CP-55940 from human CB2 receptor expressed in HEK293 cell membranes at 1 to 10 uM after 90 mins relative to control
Cannabinoid receptor 1 = Cannabinoid receptor 1 (Homo sapiens, UniProt P21554); assay: Displacement of [3H]-CP-55940 from human CB1 receptor expressed in HEK293 cell membranes after 90 mins by radioligand binding assay
Cannabinoid receptor 2 [2] = molecular target: T1, Cannabinoid receptor 2; assay: Displacement of [3H]-CP-55940 from human CB2 receptor expressed in HEK293 cell membranes after 90 mins by radioligand binding assay
How it was run: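 Compounds were screened at 1 and 10 µM; those displacing over 50% were run at 0.1nM–10µM. Ki by Cheng-Prusoff from IC50. At least three experiments, duplicate.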

[3] = molecular target: Cannabinoid receptor 1 (CB1) (Homo sapiens, UniProt P21554); assay: Displacement of [3H]-CP-55940 from human CB1 receptor expressed in HEK293 cell membranes at 1 to 10 uM after 90 mins relative to control; conditions: membranes of HEK293 cells expressing human CB1 receptor, probe [3H]-CP-55940
HEK293 = assay: Selectivity index, ratio of Ki for human CB1 receptor expressed in HEK293 cell membranes to Ki for human CB2 receptor expressed in HEK293 cell membranes; assay type: cell-based
Cannabinoid receptor 2 [4] = molecular target: T1, Cannabinoid receptor 2; assay: Inverse agonist activity at human CB2 receptor expressed in CHO-K1 cells assessed as increase in NKH-477-induced intracellular cAMP levels after 30 mins by luminescence assay; assay type: functional, cell-based
How it was run: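 CHO-K1 cells stably overexpressing human CB2, plated 30,000 cells/well and held overnight at 37 °C, 5% CO2. Compounds were added with NKH-477 (water-soluble forskolin analogue; 3x of 25µM solution) for 30 min at 37°C. cAMP was read by enzyme-fragment-complementation chemiluminescence. Values are normalized to NKH-477 alone as 100% response. Three independent experiments, triplicate.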

Cannabinoid receptor 2 [5] = molecular target: T1, Cannabinoid receptor 2
Cannabinoid receptor 2 [6] = molecular target: T1, Cannabinoid receptor 2; assay: Antagonist activity at human CB2 receptor expressed in CHO-K1 cells assessed as increase in NKH-477-induced intracellular cAMP levels preincubated for 15 mins followed by JWH-133 addition after 30 mins by luminescence assay; assay type: functional, cell-based

T1 sequence (P34972 whole entry): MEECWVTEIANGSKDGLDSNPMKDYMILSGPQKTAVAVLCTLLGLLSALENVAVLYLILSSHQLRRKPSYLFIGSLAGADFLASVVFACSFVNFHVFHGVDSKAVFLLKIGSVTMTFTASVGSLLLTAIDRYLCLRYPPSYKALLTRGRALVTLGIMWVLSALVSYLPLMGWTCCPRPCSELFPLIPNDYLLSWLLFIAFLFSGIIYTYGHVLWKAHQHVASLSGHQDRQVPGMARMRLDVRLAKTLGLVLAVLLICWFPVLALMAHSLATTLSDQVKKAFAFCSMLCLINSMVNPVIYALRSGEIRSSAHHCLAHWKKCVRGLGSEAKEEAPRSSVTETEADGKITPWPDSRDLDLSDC
Chain of Cannabinoid receptor 1 (P21554 whole entry): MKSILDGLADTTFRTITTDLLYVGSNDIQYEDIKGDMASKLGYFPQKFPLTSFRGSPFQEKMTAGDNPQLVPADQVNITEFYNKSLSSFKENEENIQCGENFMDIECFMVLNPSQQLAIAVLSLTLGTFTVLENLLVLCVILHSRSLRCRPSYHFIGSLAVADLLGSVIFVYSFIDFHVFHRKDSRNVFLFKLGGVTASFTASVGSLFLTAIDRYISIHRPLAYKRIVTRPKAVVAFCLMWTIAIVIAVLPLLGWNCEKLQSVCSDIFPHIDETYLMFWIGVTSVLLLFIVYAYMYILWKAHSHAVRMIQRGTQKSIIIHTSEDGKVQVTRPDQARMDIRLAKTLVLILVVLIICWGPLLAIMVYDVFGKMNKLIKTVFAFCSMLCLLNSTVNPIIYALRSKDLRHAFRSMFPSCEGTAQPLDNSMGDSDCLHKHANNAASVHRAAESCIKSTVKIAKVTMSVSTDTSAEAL
Chain of Cannabinoid receptor 1 (CB1) (P21554 whole entry): as above

Structure (SMILES)	inhibition (Cannabinoid receptor 2 [1])	pKi (Cannabinoid receptor 1)	pKi (Cannabinoid receptor 2 [2])	inhibition at 1.5 h, up to 10 µM [3]	Ratio Ki (HEK293)	Activity (Cannabinoid receptor 2 [4])	pIC50 (Cannabinoid receptor 2 [5])	Activity (Cannabinoid receptor 2 [6])
CCOC(=O)c1c(NC(=O)c2ccc3ccccc3c2)sc2c1CCCC2	> 50%	< 5.00	5.75	> 50%	> 5.6	–	–	–
CCOC(=O)c1c(NS(=O)(=O)c2ccccc2)sc2c1CCCC2	> 50%	< 5.00	5.70	> 50%	> 5.02	–	–	–
Cc1cc(C(=O)NC2CCCCC2)c(C)n1-c1ccccc1	> 50%	< 5.00	6.78	> 50%	> 59.6	–	–	–
CCc1c(C(=O)Nc2ccc3ccccc3c2)cc(C)n1-c1ccccc1	> 50%	6.20	7.24	> 50%	11.1	–	–	–
CCOC(=O)c1c(N)sc2c1CCCC2	> 50%	< 5.00	< 5.00	> 50%	–	–	–	–
CCOC(=O)c1cc(-c2ccccc2)sc1NS(=O)(=O)c1ccccc1	> 50%	< 5.00	< 5.00	> 50%	–	–	–	–
CCc1c(C(=O)Nc2cccc3ccccc23)cc(C)n1-c1ccccc1	> 50%	6.30	7.70	> 50%	25	–	–	–
CCOC(=O)c1c(NC(=O)c2cccc3ccccc23)sc2c1CCCC2	> 50%	5.86	7.77	> 50%	80 to 81.7	–	–	–
CCOC(=O)c1cc(-c2ccccc2)sc1NC(=O)c1ccc2ccccc2c1	> 50%	< 5.00	< 5.00	> 50%	–	–	–	–
CCOC(=O)c1cc(-c2ccccc2)sc1N(S(=O)(=O)c1ccc2ccccc2c1)S(=O)(=O)c1ccc2ccccc2c1	> 50%	< 5.00	< 5.00	> 50%	–	–	–	–
CCOC(=O)c1cc(-c2ccccc2)sc1NS(=O)(=O)c1ccc(Cl)cc1	> 50%	< 5.00	< 5.00	> 50%	–	–	–	–
CCOC(=O)c1cc(-c2ccccc2)sc1NC(=O)c1cccc2ccccc12	> 50%	< 5.00	7.22	> 50%	> 167	–	–	–
Cc1cc(C(=O)O)c(C)n1-c1ccccc1	> 50%	< 5.00	< 5.00	> 50%	–	–	–	–
Cc1cc(C(=O)Nc2ccc3ccccc3c2)c(C)n1-c1ccccc1	> 50%	6.55	7.23	> 50%	4.82	–	–	–
Cc1cc(C(=O)NC23CC4CC(CC(C4)C2)C3)c(C)n1-c1ccccc1	> 50%	6.29	8.12	> 50%	68.3	Active	6.96	Active
Cc1cc(C(=O)NC(C)c2ccccc2)c(C)n1-c1ccccc1 (configuration not stated)	> 50%	5.58	6.26	> 50%	4.8	–	–	–

Structure (SMILES)	inhibition (Cannabinoid receptor 2 [1])	pKi (Cannabinoid receptor 1)	pKi (Cannabinoid receptor 2 [2])	inhibition at 1.5 h, up to 10 µM [3]	Ratio Ki (HEK293)	Activity (Cannabinoid receptor 2 [4])	pIC50 (Cannabinoid receptor 2 [5])	Activity (Cannabinoid receptor 2 [6])
CCOC(=O)c1cc(-c2ccccc2)sc1NS(C)(=O)=O	> 50%	< 5.00	< 5.00	> 50%	–	–	–	–
Cc1ccc(Cn2nc(C(=O)N[C@@H]3C(C)(C)[C@@H]4CC[C@@]3(C)C4)cc2-c2ccc(Cl)c(C)c2)cc1	> 50%	–	–	> 50%	–	–	–	–
CCc1c(C(=O)NC2CCCCC2)cc(C)n1-c1ccccc1	> 50%	5.34	6.77	> 50%	> 26.8	–	–	–
CCOC(=O)c1c(NS(=O)(=O)c2cccc3ccccc23)sc2c1CCCC2	> 50%	< 5.00	6.10	> 50%	> 12.5	–	–	–
CCOC(=O)c1c(NS(C)(=O)=O)sc2c1CCCC2	> 50%	< 5.00	< 5.00	> 50%	–	–	–	–
CCc1c(C(=O)O)cc(C)n1-c1ccccc1	> 50%	< 5.00	< 5.00	> 50%	–	–	–	–
CCOC(=O)c1c(NS(=O)(=O)c2ccc(Cl)cc2)sc2c1CCCC2	> 50%	< 5.00	< 5.00	> 50%	–	–	–	–
CCc1c(C(=O)NC23CC4CC(CC(C4)C2)C3)cc(C)n1-c1ccccc1	> 50%	5.92	8.21	> 50%	195 to 200	Active	6.40	Active
Cc1cc(C(=O)NCCc2ccccc2)c(C)n1-c1ccccc1	> 50%	5.23	6.23	> 50%	10.2	–	–	–
Cc1cc(C(=O)Nc2cccc3ccccc23)c(C)n1-c1ccccc1	> 50%	6.50	7.07	> 50%	3.76	–	–	–
CCc1c(C(=O)NCCc2ccccc2)cc(C)n1-c1ccccc1	> 50%	< 5.00	6.14	> 50%	> 13.9	–	–	–
CCc1c(C(=O)NC(C)c2ccccc2)cc(C)n1-c1ccccc1 (configuration not stated)	> 50%	5.43	6.27	> 50%	6.92	–	–	–
CCOC(=O)c1c(NC(=O)C23CC4CC(CC(C4)C2)C3)sc2c1CCCC2	> 50%	6.00	8.67	> 50%	469 to 500	–	6.32	–
CCOC(=O)c1c(NS(=O)(=O)c2ccc3ccccc3c2)sc2c1CCCC2	> 50%	< 5.00	< 5.00	> 50%	–	–	–	–
CCOC(=O)c1c(NC(=O)CCc2ccccc2)sc2c1CCCC2	> 50%	< 5.00	6.95	> 50%	> 89.4	–	–	–
CCOC(=O)c1cc(-c2ccccc2)sc1NS(=O)(=O)c1cccc2ccccc12	> 50%	< 5.00	< 5.00	> 50%	–	–	–	–
